According to PMC3182555 (Nature chemical biology, 2011):

Experiments:
[1] = target: T1, β2-microglobulin (β2m) (Homo sapiens, UniProt P61769); assay: ESI-IMS-MS of non-covalent complexes; assay type: binding
[2] = target: T1, β2-microglobulin (β2m); assay: ESI-IMS-MS of non-covalent complexes; assay type: biochemical
Summary of the method: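 45 μM β2m at pH 2.5 with test compound (0–1125 μM), shaken at 600 rpm, 25 °C, 48 h, three or more replicates pooled. Spun at 16,300x g for 30 min. Supernatant run on SDS-PAGE, and bands quantified as percent soluble protein versus compound:β2m molar ratio. Binding: 38 μM β2m, 10 mM ammonium formate pH 2.5, 40 or 400 μM compound, 10% acetonitrile, ESI-IMS-MS at 70 V cone.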

| IC50 [2] [µM] | Compound | ESI-IMS-MS of non-covalent complexes [1] |
| --- | --- | --- |
|  | CO[C@H]1/C=C/O[C@@]2(C)Oc3c(C)c(O)c4c(O)c(c5c(nc6cc(C)ccn65)c4c3C2=O)NC(=O)/C(C)=C\C=C\[C@H](C)[C@H](O)[C@@H](C)[C@@H](O)[C@@H](C)[C@H](OC(C)=O)[C@@H]1C [rifaximin] | Instead, only the most compact conformer shows binding to this ligand (Figure 4c). |
| ~300 | CO[C@H]1/C=C/O[C@@]2(C)Oc3c(C)c(O)c4c(O)c(cc(O)c4c3C2=O)NC(=O)/C(C)=C\C=C\[C@H](C)[C@H](O)[C@@H](C)[C@@H](O)[C@@H](C)[C@H](OC(C)=O)[C@@H]1C [rifamycin SV] |  |
